Source: ChEMBL document CHEMBL1765074, “Synthesis, evaluation and structural studies of antiproliferative tubulin-targeting azetidin-2-ones” (Bioorg Med Chem, 2011)

How the values were obtained:
MCF7 = experiment: Antiproliferative activity against human MCF7 cells by MTT assay; type: functional, cell-based
Outline: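 MCF-7 cells grown in Eagle's MEM with 10% FBS, 2 mM L-glutamine, penicillin/streptomycin and 1% non-essential amino acids. Seeded at 2.5×10^4 cells/mL, left 24 h at 37°C, then treated 72 h across 1 nM–100 μM from ethanol stocks (vehicle 1% v/v). MTT at 1 mg/mL final for 2 h in darkness, DMSO solubilisation, absorbance read. IC50 is the mean of at least three experiments in triplicate.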

[1] = Cytotoxicity against CD-1 mouse mammary epithelial cells seeded at 50000 cells/ml assessed as viable cells at 10 uM after 72 hrs by alamar blue assay; type: cell-based, Epithelial cell; conditions: read-out: Activity
Outline: (§1)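 Primary mammary epithelial cells came from 14-18 day pregnant CD-1 mice and were seeded at 25,000 or 50,000 cells/mL. After 24 h they were exposed 72 h to 1 nM–100 μM compound from ethanol stocks (vehicle ethanol 1% v/v). Viability was read with alamar blue.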

[2] = Inhibition of bovine tubulin polymerization by spectrophotometry; set-up: species or system Bos taurus
Outline: (§2)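 Purified bovine tubulin was mixed with GTP and polymerisation started by warming from 4 °C to 37 °C. Absorbance at 340 nm was recorded every 30 s for 60 min at 37 °C, with 1% v/v ethanol as vehicle. Fold change in Vmax was calculated against the ethanol control. Runs were in triplicate.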

[3] = Cytotoxicity against CD-1 mouse mammary epithelial cells seeded at 25000 cells/ml assessed as viable cells at 10 uM after 72 hrs by alamar blue assay; type: cell-based, Epithelial cell; conditions: read-out: Activity; outline: as §1
MDA-MB-231 = experiment: Antiproliferative activity against human MDA-MB-231 cells by MTT assay; type: functional, cell-based
Outline: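 MDA-MB-231 cells in DMEM with 10% FBS, 2 mM L-glutamine and penicillin/streptomycin were seeded at 2.5×10^4 cells/mL and held 24 h at 37°C. They then got ethanol-stock compound over 1 nM–100 μM (vehicle 1% v/v ethanol) for 72 h. MTT at 1 mg/mL final was added for 2 h in the dark, then DMSO for 20 min before absorbance. Untreated = 100% viability. IC50 is the mean ± S.E.M. of ≥3 triplicate experiments.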

[4] = Cytotoxicity against CD-1 mouse mammary epithelial cells seeded at 50000 cells/ml assessed as viable cells at IC50 after 72 hrs by alamar blue assay; type: cell-based, Epithelial cell; conditions: read-out: Activity; outline: as §1
Bos taurus = organism: Bos taurus; experiment: Inhibition of bovine tubulin polymerization assessed as reduction in Vmax at 10 uM by spectrophotometry; outline: as §2
[5] = Inhibition of bovine tubulin polymerization assessed as concentration required for 50% Vmax inhibition by spectrophotometry; set-up: species or system Bos taurus
[6] = Cytotoxicity against CD-1 mouse mammary epithelial cells seeded at 25000 cells/ml assessed as viable cells at IC50 after 72 hrs by alamar blue assay; type: cell-based, Epithelial cell; conditions: read-out: Activity; outline: as §1

IC50 (MCF7) [µM]	SMILES	also measured
6.6	COc1ccc([C@@H]2C(c3cc4ccccc4n3C)C(=O)N2c2cc(OC)c(OC)c(OC)c2)cc1 (stereo partly drawn)	
0.007	COc1ccc([C@@H]2[C@@H](c3cccs3)C(=O)N2c2cc(OC)c(OC)c(OC)c2)cc1O	viability at 72 h, 10 µM [1]: 74.8%; IC50 [2]: 6.25 µM; viability at 72 h, 10 µM [3]: 71.2%; IC50 (MDA-MB-231): 0.18 µM; viability at 72 h [4]: 90.6%; fold change (FC) (Bos taurus): 3.2; IC50 [5]: 1.37 µM; viability at 72 h [6]: 90.7%
1.1	COc1ccc([C@@H]2[C@@H](C(O)c3ccoc3)C(=O)N2c2cc(OC)c(OC)c(OC)c2)cc1 (stereo partly drawn)	
1.2	COc1ccc([C@@H]2[C@@H](C(O)c3cccs3)C(=O)N2c2cc(OC)c(OC)c(OC)c2)cc1 (stereo partly drawn)	
1.26	COc1ccc([C@@H]2[C@@H](C(O)c3ccc(C)s3)C(=O)N2c2cc(OC)c(OC)c(OC)c2)cc1 (stereo partly drawn)	
0.95	COc1ccc([C@@H]2[C@@H](C(=O)c3cccs3)C(=O)N2c2cc(OC)c(OC)c(OC)c2)cc1	
0.47	COc1ccc([C@@H]2[C@@H](C(=O)c3ccsc3)C(=O)N2c2cc(OC)c(OC)c(OC)c2)cc1	
4.05	COc1ccc([C@@H]2/C(=C/c3cccs3)C(=O)N2c2cc(OC)c(OC)c(OC)c2)cc1	
0.58	COc1ccc(C2/C(=C/c3ccc(C)s3)C(=O)N2c2cc(OC)c(OC)c(OC)c2)cc1 (stereo not drawn)	
0.58	COc1ccc([C@@H]2C(C3CCCCC3)C(=O)N2c2cc(OC)c(OC)c(OC)c2)cc1 (mixture of isomers)	
43.5	COc1ccc([C@H]2N(c3cc(OC)c(OC)c(OC)c3)C(=O)C2(C)c2ccccc2)cc1 (mixture of isomers)	

SMILES	IC50 (MCF7) [µM]	also measured
COc1ccc([C@@H]2[C@@H](c3ccsc3)C(=O)N2c2cc(OC)c(OC)c(OC)c2)cc1O	0.01	IC50 (MDA-MB-231): 0.049 µM
COc1ccc([C@@H]2[C@@H](c3cccs3)C(=O)N2c2cc(OC)c(OC)c(OC)c2)cc1N	0.042	IC50 (MDA-MB-231): 0.11 µM
